Results as given in ChEMBL document CHEMBL1629555, “Antimalarial activity of phenylthiazolyl-bearing hydroxamate-based histone deacetylase inhibitors” (Antimicrob Agents Chemother, 2008).
The source made the active and inactive calls. The rule behind the calls is not given here.

Tests used:
[1] = Half life in human liver microsome by LC/MS analysis; assay type: ADME; details: liver microsomes
[2] = system: Plasmodium berghei; test: Antimalarial activity against Plasmodium berghei infected in mouse assessed as effect on cure rate at 320 mg/kg/day for 3 days; assay type: functional, organism-based
Outline: (§1)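 Mice were infected ip with 10^6 P. berghei-parasitized erythrocytes. The compound was given orally once daily on days 3, 4 and 5 post-infection in hydroxyethylcellulose-Tween 20 vehicle, alone or together with chloroquine, with 5 mice per dose group. Parasitemia (%) was read on days 3 and 6, and cures were counted as animals cured out of 5.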

[3] = system: Plasmodium falciparum; test: Antimicrobial activity against Plasmodium falciparum D6 infected in Aotus lemurinus lemurinus monkey at […] in presence of azithromycin; assay type: functional
[4] = system: Plasmodium falciparum; test: Antimalarial activity against Plasmodium falciparum at 1 nM assessed as parasite growth after 3.5 hrs; assay type: functional
Outline: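 Infected erythrocytes were exposed to compound for 3.5 h, washed, and returned to culture. Parasite growth was compared with matched controls after 48 h.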

[5] = system: Plasmodium berghei; test: Antimalarial activity against Plasmodium berghei infected in mouse assessed as parasitemia level at 32 mg/kg/day for 3 days measured on day 6 (reference value: 37%); assay type: functional; outline: as §1
[6] = system: Plasmodium falciparum; test: Antimicrobial activity against Plasmodium falciparum D6 infected in Aotus lemurinus lemurinus monkey at […] in presence of mefloquine; assay type: functional
[7] = system: Plasmodium berghei; test: Antimalarial activity against Plasmodium berghei infected in mouse assessed as parasitemia level at 0.32 mg/kg/day for 3 days measured on day 3 (reference value: 0.46%); assay type: functional
[8] = Half life in ICR mouse at 50 mg/kg/day, sc by LC/MS analysis; assay type: ADME, organism-based; parameters: route subcutaneous; details: in vivo
Outline: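 Male ICR mice, 8 weeks old, got one 50 mg/kg dose either orally or subcutaneously, with three groups of six mice per route. One mouse per group was killed at 15, 30 and 60 min and at 3, 6 and 24 h. Plasma was deproteinized with 2 volumes of acetonitrile and analysed by LC-MS/MS on a C18 column against 0–500 ng/ml standards, with parent and acid metabolite measured in the same sample. Each six-mouse group was treated as one "animal" and fitted to a two-compartment model. AUC was taken by the linear trapezoidal rule extrapolated to infinity, and Cmax and Tmax were read per "animal".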

[9] = system: Plasmodium berghei; test: Antimalarial activity against Plasmodium berghei infected in mouse assessed as parasitemia level at 160 mg/kg/day for 3 days measured on day 6 (reference value: 37%); assay type: functional; outline: as §1
[10] = system: Mus musculus; test: Toxicity in Plasmodium berghei-infected mouse assessed as mortality at split dose of 130 mg/kg/day, sc for 3 days measured on day 5; assay type: organism-based; parameters: route subcutaneous; details: in vivo, 72 h

## Nc1cccc(-c2csc(NC(=O)CCCCCCC(=O)NO)n2)c1
[1]
  half-life: > 1 h
[2]
  Activity: inactive
[3]
  fractional inhibitory concentration index (FICI): 1.7
[4]
  Activity: <=40%
[5]
  Activity: 21%
[6]
  fractional inhibitory concentration index (FICI): 2.2
[7]
  Activity: 0.62%
[8]
  half-life: 8.5 h
[9]
  Activity: 8.8%
[10]
  Activity: Toxic
